# An excerpt weighted towards active compounds, which were near 2.6% of everything screened.
# proCasp3 act – activates human procaspase-3; P42574; recombinant procaspase-3 D3A, Ac-DEVD-pNA absorbance 405 nm; activation, % at 8.5 µM; hit rate 0.11% among 330,000;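 active = activation above the mean of all tested compounds plus 3 SD, cut at about 21% in these data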;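 note: 0% = DMSO alone and 100% = DMSO wells spiked with extra 5 µM PC-3 D3A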
#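 Evaluation: percent activation relative to control range; Material: Procaspase-3 D3A mutant, all three cleavage aspartates alanine; Compound: single dose, 8.5 µM nominal compound, 0.8% DMSO; Replication: one well per compound; Signal: absorbance at 405 nm, 0 and 120 min; Schedule: 1 h preincubation plus 2 h reaction at 25 °C.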
# AHR act – human AHR activation; P35869; AHR-responsive luciferase reporter cells, luminescence; activation, % at 5 µM; hit rate 2.5% among 320,000; in the data active = activation above about 47%;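 note: 0% = vehicle wells and 100% = reference agonist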
# Target sequence (P35869 whole entry, looked up): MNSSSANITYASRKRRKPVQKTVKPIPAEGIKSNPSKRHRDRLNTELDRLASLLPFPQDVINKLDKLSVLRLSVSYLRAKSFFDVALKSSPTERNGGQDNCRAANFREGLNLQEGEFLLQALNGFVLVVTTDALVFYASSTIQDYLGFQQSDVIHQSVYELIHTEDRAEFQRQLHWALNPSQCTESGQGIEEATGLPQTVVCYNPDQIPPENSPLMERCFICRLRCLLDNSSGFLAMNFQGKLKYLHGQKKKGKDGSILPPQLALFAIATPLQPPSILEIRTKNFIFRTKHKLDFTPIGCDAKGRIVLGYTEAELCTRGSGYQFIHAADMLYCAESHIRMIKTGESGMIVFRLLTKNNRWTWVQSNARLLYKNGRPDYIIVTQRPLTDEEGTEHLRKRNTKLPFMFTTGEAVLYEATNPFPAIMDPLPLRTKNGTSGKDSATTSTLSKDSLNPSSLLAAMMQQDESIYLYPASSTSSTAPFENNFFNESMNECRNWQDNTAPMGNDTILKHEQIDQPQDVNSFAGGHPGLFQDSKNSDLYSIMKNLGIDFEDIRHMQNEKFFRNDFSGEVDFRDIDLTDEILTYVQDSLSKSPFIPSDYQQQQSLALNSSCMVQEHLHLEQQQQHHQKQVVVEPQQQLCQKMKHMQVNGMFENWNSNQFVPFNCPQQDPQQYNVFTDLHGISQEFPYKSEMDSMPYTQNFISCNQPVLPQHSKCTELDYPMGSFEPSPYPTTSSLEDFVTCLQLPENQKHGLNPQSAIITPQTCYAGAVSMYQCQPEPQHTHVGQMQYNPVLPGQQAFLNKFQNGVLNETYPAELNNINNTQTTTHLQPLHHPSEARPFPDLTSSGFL
# proCasp7 act – activates human procaspase-7, counter-screen for procaspase-3 activators | recombinant procaspase-7, Ac-DEVD-pNA absorbance 405 nm; D23A/D198A/D206A triple mutant, cannot self-cleave; scale: DMSO 0, 5 µM enzyme 100 | activation, % at 8.5 µM | AID 463210 | hit rate 0.093% among 330,000;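 active = percent activation above the screen-wide mean plus 3 SD, cut at about 25% in these data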
#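 Assay system: Uncleavable procaspase-7 mutant enzyme | Input: 2 µM procaspase-7 mutant as dispensed | Timing: 1 h compound preincubation, 2 h substrate cleavage, 25 °C | Repeats: One well per compound | Control set: DMSO wells as 0%, DMSO with 5 µM added PC-7 as 100% | Technique: Epi-absorbance of released pNA at 405 nm, two timepoints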
# PolyA inh – inhibitors of polyadenylation in S. cerevisiae; S. cerevisiae SKY197-pL101 polyadenylation reporter, beta-gal luminescence; efflux-impaired pdr1/pdr3 knockout yeast; score 100 = 6 SD above DMSO; activity score, % at 12 µM; hit rate 0.02% among 300,000;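 active = lowest replicate activity score at least 50, where 100 means six control SD above control mean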;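 note: yeast exposed to compound for 9 h at 30 °C; higher score means more reporter readthrough which indicates perturbed polyadenylation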
# AHR act confirm – human AHR activation, confirmation | shares compounds with AHR act | human cells, AHR-responsive luciferase reporter, luminescence | activation, % at 9 µM | hit rate 87% among 2,300 | AID 2845; in the data active = activation above about 49%;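 note: HepG2 hepatoma cells carrying a DRE-driven firefly luciferase reporter; 0% = vehicle wells and 100% = reference agonist wells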
# PXR act counter – PXR activation, counter-screen for AHR activators; hit rate 88% among 2,300; shares compounds with AHR act; cell-based PXR reporter, luciferase luminescence; activation, % at 11.6 µM; in the data active = activation above about 11%;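 note: human hepatoma DPX-2 cells expressing full-length human PXR; 0% = DMSO and 100% = reference agonist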
# The depositor's hits bear a star; / = no result given.
SMILES,proCasp3 act,AHR act,proCasp7 act,PolyA inh,AHR act confirm,PXR act counter
CC1(C)CC2(CCO1)C(Nc1ccccc1)=NC(=S)N2CC(N)=O (stereo not given),-5,1,3,1,/,/
O=C(Cn1c(NCCCO)nc2ccccc21)c1ccc(Cl)cc1Cl,-14,120*,-4,-1,122*,20*
O=C1c2ccccc2C(=O)N1CCCCN(C(=O)c1ccc([N+](=O)[O-])cc1)c1ccc(Cl)cc1,-6,90*,4,-6,90*,214*
CCc1cc(=O)oc2c(C)c(OCC(=O)NCCCn3ccnc3)ccc12,-10,16,8,5,/,/
COc1ccc(/C=N/NC(=O)c2nc(Cl)c(Cl)c(N)c2Cl)cc1COc1ccccc1F,2,116*,0,7,99*,105*
Cc1ccc2cc3c(NC(=O)CC(C)C)nn(C)c3nc2c1,-7,103*,2,7,72*,/
c1ccc2c(N3CCCCC3)nc(N3CCCCC3)nc2c1,4,9,16,2,/,/
CC1CCCCC1NC(=O)CCS(=O)(=O)c1ccc(Cl)cc1 (stereo not given),6,0,2,/,/,/
Cc1cc(C)cc(N(CC(=O)Nc2ccc(Br)cc2)S(=O)(=O)c2c(C)[nH]c(=O)[nH]c2=O)c1,1,1,6,8,/,/
Cc1ccc(/C=N/NC(=O)CSc2nc3ccccc3n2C)s1,8,108*,-2,-1,92*,52*
CCOc1ccc(-c2cc(C(=O)Nc3ccc4c(c3)OCCO4)c3ccccc3n2)cc1,5,15,6,-9,/,/
COc1ccc(C)cc1N/C(N)=N/c1nc(C)cc(C)n1,2,81*,-10,7,59*,/
CCC(C)C(=O)Nc1nc(C)c(-c2csc(Nc3ccccc3OC)n2)s1 (stereo not given),-4,110*,-7,15,85*,51*
Cc1cc2n(n1)C(c1ccccc1)Nc1ccccc1-2 (stereo not given),-9,23,-2,/,/,/
CN(C)/N=C/c1ccc(/C=N/NC(N)=S)o1,4,13,0,-16,/,/
CCN(/N=C/c1ccc(Cl)cc1)c1cc(=O)n(C)c(=O)[nH]1,12,121*,1,-12,71*,/
Nc1ccc(N=Nc2ccccc2)c2cccnc12,-21,94*,-25,-7,84*,12*
COc1cc(/C=N/Nc2nncn2N)ccc1OCc1c(C)no[n+]1[O-],-11,3,-29,1,/,/
C/C(=N\NC(=O)CSc1nc(C)cc(C)n1)c1cccs1,3,110*,-2,-1,98*,50*
Cn1c(C(=O)Nc2ccc3c(c2)OCO3)cc2sccc21,-2,89*,3,-18,139*,109*
Cc1c(Cl)cccc1NC(=S)N/N=C/c1ccccc1Cl,3,30,0,-27,/,/
Cc1ccc(C(=O)Nc2cc(C(F)(F)F)ccc2-n2cncn2)o1,2,35,-1,/,/,/
COc1ccc(S(=O)(=O)N(C)C[C@H]2Oc3c(NS(=O)(=O)c4ccc(F)cc4)cccc3C(=O)N([C@H](C)CO)C[C@@H]2C)cc1,2,0,19,/,/,/
COc1cc(OC)cc(-c2sc3ccc(OC)cc3c2C#CCCO)c1,-3,30,0,/,/,/
Clc1cccc(-c2ccc(CNCc3ccccn3)o2)c1,-11,121*,-26,-3,87*,24*
SMILES,proCasp3 act,AHR act,proCasp7 act,PolyA inh,AHR act confirm,PXR act counter
C/C(=N/Nc1nc(C)c(C)s1)c1cccc([N+](=O)[O-])c1,-18,20,-14,5,/,/
O=C(NCc1ccccc1)C(c1cccs1)N(C(=O)c1csnn1)C1CC1 (stereo not given),4,4,-11,19,/,/
CCOc1ccccc1Nc1nnc(SCC(=O)Nc2cccc(S(=O)(=O)NC3=NCCCCC3)c2)s1,-2,87*,-2,-2,76*,127*
O=C(N/N=C/c1c[nH]c2ccccc12)c1cc(Cl)ccc1O,-19,148*,-25,2,113*,5
C/C(=N\Nc1ccc([N+](=O)[O-])cc1)c1cc2ccccc2o1,-48,81*,-44,-9,128*,15*
CCOC(=O)c1c(C)[nH]c(C)c1S(=O)(=O)NCc1cc(C)ccc1C,1,9,2,-10,/,/
O=C(CCN1C(=O)/C(=C/c2ccccc2)SC1=S)NNC(=O)c1ccncc1,-3,120*,0,-21,15,5
CCOC(=O)c1c2ccc(OCC(=O)NN)cc2n2ccccc12,5,86*,6,-9,90*,12*
Clc1cccc(-c2sc(Nc3ccccc3)n[n+]2-c2ccccc2)c1Cl,-9,5,-16,1,/,/
O=C(N/N=C/c1c[nH]c2ccccc12)C1COc2ccccc2O1 (stereo not given),1,92*,-2,-13,72*,/
Cc1nn(-c2ccccc2)c2nc(C(F)F)cc(C(F)F)c12,0,10,3,/,/,/
CCSc1nc2c([nH]c3ccccc32)c(=O)n1C,2,37,-3,-20,/,/
Cc1ccc(CNC(=O)CC(C)S(=O)(=O)c2ccc3c(c2)NC(=O)CS3)o1 (stereo not given),-5,1,-5,-2,/,/
CCn1c(C)cc(/C=C2/NC(=O)N(Cc3ccccc3F)C2=O)c1C,-8,84*,-1,4,59*,162*
COCCn1c(SCC(=O)Nc2cccc(NC(C)=O)c2)nc2c([nH]c3ccccc32)c1=O,3,108*,-6,-5,91*,39*
CCOC(=O)c1c2ccccc2[n+]([O-])n1[C@@H](C)C(N)=O,3,6,4,11,/,/
CCn1c(SCC(=O)N2CCCCCC2)nc2c([nH]c3ccccc32)c1=O,-2,128*,8,-7,102*,182*
C/C(=C\C(=O)c1ccc(Br)cc1)NCc1ccccc1,4,95*,4,-8,29,27*
CCCCn1c(N)c(N(CCOC)C(=O)CSc2ccc([N+](=O)[O-])cc2)c(=O)[nH]c1=O,16,0,4,/,/,/
Nc1c(Cl)cc(C2=NCCn3c2c2ccccc2[n+]3[O-])cc1Cl,10,85*,-3,-13,101*,20*
CCOc1ccc(Nc2nc3ccccc3n2C)cc1,-1,1,5,-16,/,/
CCCCNc1c(-c2ccc(-c3cccc(Cl)c3)cc2)nc2ccc(Cl)cn12,-19,79*,-22,/,33,14*
COc1ccc(N2CCN(C(=O)CN(C)S(=O)(=O)c3cc(C)ccc3OC)CC2)cc1,-3,0,1,-12,/,/
COc1cc(N)ccc1NC(=O)c1cc2ccccc2o1,-9,107*,-15,-17,141*,12*
CC(OC(=O)c1ccc(Cl)nc1)C(=O)NCc1ccc2c(c1)OCO2 (stereo not given),-1,0,-7,-2,/,/
